ChEMBL document CHEMBL4808165, “Design of Thioether Cyclic Peptide Scaffolds with Passive Permeability and Oral Exposure” (J Med Chem, 2021)
In brackets after ≈: the same amount, converted by molar mass. Positions of bridges follow the written chain, without caps; N, C: chain ends. Non-standard residues stand in square brackets, D forms with d. Residues, ends and D or L forms follow the SMILES beside them. NMeF = CN[C@@H](Cc1ccccc1)C(=O)O; NMeNle = CCCC[C@H](NC)C(=O)O; Nle = CCCC[C@H](N)C(=O)O

How the values were obtained:
[1] = 1-Octanol/phosphate buffered-saline distribution coefficient, logD of compound at pH 7.4 measured after 4 hrs by LC-MS analysis; assay type: physicochemical
Method in brief: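 PBS pH 7.4 and 1-octanol, each pre-saturated with the other. 10 mM DMSO stock, dispensed with an internal reference compound in triplicate and dried. Residue shaken in octanol plus buffer for at least 4 h, then centrifuged to separate phases. Both phases quantified by LC-MS/MS. Log D taken from the phase peak-area ratio, normalised to internal standard.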

[2] = Apparent permeability across apical to basolateral membrane in MDCKII-LE cells measured after 120 mins by RapidFire-MS analysis; assay type: ADME, cell-based, Canis lupus familiaris; conditions: dog, MDCK
Method in brief: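 MDCK-LE (low efflux) cells seeded at about 265,000 cells/cm² on Transwells and cultured 4 days. Apical-to-basal transport run in triplicate at 10 μM in HBSS/10 mM HEPES pH 7.4 with 0.02% BSA, 120 min at 37 °C without shaking. Bestatin used as integrity marker. Donor and acceptor quantified by MS against glyburide internal standard. Papp and % recovery calculated.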

[3] = Aqueous solubility of the compound at pH 6.8; assay type: physicochemical; conditions: buffer
Method in brief: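 Thermodynamic (equilibrium) solubility. 10 mM DMSO stock dried down, then pH 6.8 phosphate buffer added to a target of 1 mM. Shaken at 1350 rpm at ambient temperature for 16–24 h. Supernatant centrifuged twice, diluted 200-fold and quantified by RapidFire-MS/MS against a 4-point calibration curve.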

[4] = Clearance in Sprague-Dawley rat liver microsomes measured up to 30 mins in presence of NADPH by HPLC-MS/MS analysis; assay type: ADME, Microsome; conditions: read-out: CLH
[5] = Clearance in human liver microsomes measured up to 30 mins in presence of NADPH by HPLC-MS/MS analysis; assay type: ADME, Microsome; conditions: read-out: CLH
Method in brief: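 Human liver microsomes at 1.25 mg/mL protein in phosphate buffer pH 7.4. Test article at 10 μM, shaken at 37 °C. Reaction started with 2 mM NADPH/4 mM MgCl₂. Aliquots taken at 0, 5, 15 and 30 min and quenched with acetonitrile containing glibenclamide. Parent remaining measured by LC-MS/MS. Elimination rate constant converted to in vitro clearance.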

[6] = Clearance in Sprague-Dawley rat at 5 mg/kg, po or 0.5 mg/kg, iv measured up to 24 hrs by HPLC-MS/MS analysis; assay type: ADME, organism-based; conditions: in vivo
Method in brief: (§1)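 Rat dosing in PEG300:20% Solutol/PBS (10:25:65). IV into a jugular cannula at 0.5 mg/kg (1 mg/kg for some analogues), 1 mL/kg. PO by gavage at 5 mg/kg from a 0.5 mg/mL solution. Blood drawn via jugular cannula at 5 min (IV only), 15 min, 0.5, 1, 2, 4, 7 and 24 h. Plasma analysed by HPLC-MS/MS. Parameters from noncompartmental analysis.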

[7] = Half life in Sprague-Dawley rat at 5 mg/kg, po or 0.5 mg/kg, iv measured up to 24 hrs by HPLC-MS/MS analysis; assay type: ADME, organism-based; conditions: in vivo; method in brief: as §1
[8] = Volume of distribution at steady state in Sprague-Dawley rat at 5 mg/kg, po or 0.5 mg/kg, iv measured up to 24 hrs by HPLC-MS/MS analysis; assay type: ADME, organism-based; conditions: in vivo, read-out: Vdss; method in brief: as §1
[9] = Oral bioavailability in Sprague-Dawley rat at 5 mg/kg measured up to 24 hrs by HPLC-MS/MS analysis; assay type: ADME, organism-based; conditions: in vivo; method in brief: as §1
[10] = Cmax in Sprague-Dawley rat systemic circulation at 5 mg/kg, po or 0.5 mg/kg, iv measured up to 24 hrs by HPLC-MS/MS analysis; assay type: ADME, organism-based; parameters: dose 5 mg/kg, time <=24; method in brief: as §1
[11] = AUC in Sprague-Dawley rat systemic circulation at 5 mg/kg, po or 0.5 mg/kg, iv measured up to 24 hrs by HPLC-MS/MS analysis; assay type: ADME, organism-based; parameters: dose 5 mg/kg, time <=24; method in brief: as §1
[12] = Cmax in Sprague-Dawley rat hepatic portal vein circulation at 5 mg/kg, po or 0.5 mg/kg, iv measured up to 24 hrs by HPLC-MS/MS analysis; assay type: ADME, organism-based; parameters: dose 5 mg/kg, time <=24
[13] = AUC in Sprague-Dawley rat hepatic portal vein circulation at 5 mg/kg, po or 0.5 mg/kg, iv measured up to 24 hrs by HPLC-MS/MS analysis; assay type: ADME, organism-based; parameters: dose 5 mg/kg, time <=24

Row | SMILES | logD at 4 h [1] | Papp A→B at 2 h [2] | solubility [3] | microsomal CLint [4] | microsomal CLint [5] | clearance [6] | half-life [7] | Vd [8] | bioavailability [9] | Cmax [10] | AUC at 24 h [11] | Cmax [12] | AUC at 24 h [13]
1 | CCCC[C@@H]1NC(=O)[C@H](CCCC)N(C)C(=O)[C@H](CCCC)NC(=O)[C@H](CCCC)N(C)C(=O)[C@@H](Cc2ccccc2)NC(=O)CSC[C@H](C(=O)NC)NC1=O | 4.2 | 15 nm/s | 18 µM (≈ 14.4 µg/mL) | ≥ 350 µL/min/mg | ≥ 350 µL/min/mg | – | – | – | – | – | – | – | –
2 | CCCC[C@@H]1NC(=O)[C@H](CCCC)NC(=O)[C@H]2CCCN2C(=O)[C@H](CCCC)NC(=O)[C@H](Cc2ccccc2)NC(=O)CSC[C@H](C(=O)NC)NC(=O)[C@H](CCCC)NC1=O | 3.7 | 2 nm/s | 9 µM (≈ 7.84 µg/mL) | ≥ 480 µL/min/mg | ≥ 480 µL/min/mg | 4.32 L/h/kg | 4.8 min | 0.2 L/kg | < 1% | – | – | – | –
3 | CCCC[C@@H]1NC(=O)C2CCCN2C(=O)[C@H](CCCC)NC(=O)[C@H](Cc2ccccc2)NC(=O)CSC[C@H](C(=O)NC)NC(=O)[C@H](CCCC)NC1=O (stereo not given in full) | 3.1 | 6 nm/s | 200 µM (≈ 152 µg/mL) | ≥ 350 µL/min/mg | ≥ 350 µL/min/mg | 13.3 L/h/kg | 12 min | 2 L/kg | < 1% | 0.0017 µM | 0.6 nM·h | – | –
4 | CCCC[C@@H]1NC(=O)[C@H](Cc2ccccc2)N(C)C(=O)CSC[C@H](C(=O)NC)N(C)C(=O)[C@H](CCCC)NC(=O)[C@H](CCCC)N(C)C(=O)C2CCCN2C1=O (stereo not given in full) | 3.6 | 63 nm/s | 216 µM (≈ 173 µg/mL) | ≥ 350 µL/min/mg | ≥ 350 µL/min/mg | 4.32 L/h/kg | 18 min | 1.3 L/kg | 6% | 0.152 µM | 92 nM·h | – | –
5 | CCCC[C@@H]1NC(=O)[C@H](Cc2ccccc2)NC(=O)CSC[C@@H](C(=O)NC)NC(=O)[C@H](CCCC)N(C)C(=O)[C@H](CCCC)N(C)C(=O)[C@H](CCCC)N(C)C(=O)[C@H](CCCC)NC(=O)[C@H](CCCC)N(C)C1=O ({CH2CO}-F[Nle][NMeNle][Nle][NMeNle][NMeNle][NMeNle]C-NHMe; thioether N-8) | 6.1 | < 3.5 nm/s | < 4 µM | ≥ 120 µL/min/mg | ≥ 120 µL/min/mg | 0.72 L/h/kg | – | – | 17% | 0.436 µM | 1080 nM·h | – | –
6 | CCCC[C@@H]1NC(=O)[C@H](CCCC)NC(=O)[C@H](CCCC)NC(=O)[C@@H](Cc2ccccc2)NC(=O)CSC[C@H](C(=O)NC)NC(=O)[C@H](CCCC)NC1=O | 3.6 | 4 nm/s | 5 µM (≈ 3.87 µg/mL) | ≥ 350 µL/min/mg | ≥ 350 µL/min/mg | – | – | – | – | – | – | – | –
7 | CCCC[C@@H]1NC(=O)[C@H](Cc2ccccc2)N(C)C(=O)CSC[C@H](C(=O)NC)N(C)C(=O)[C@H](CCCC)NC(=O)[C@H](CCCC)N(C)C(=O)[C@H](CCCC)NC1=O | 4.1 | 80 nm/s | 12 µM (≈ 9.79 µg/mL) | ≥ 350 µL/min/mg | ≥ 350 µL/min/mg | 5.16 L/h/kg | 54 min | 2.1 L/kg | 20% | 0.114 µM | 258 nM·h | 0.14 µM | 173 nM·h
8 | CCCC[C@@H]1NC(=O)[C@H](Cc2ccccc2)NC(=O)CSC[C@H](C(=O)NC)NC(=O)[C@H](CCCC)NC(=O)[C@H](CCCC)NC(=O)[C@H](CCCC)NC1=O | 3.6 | 6 nm/s | < 4 µM | ≥ 350 µL/min/mg | ≥ 350 µL/min/mg | 42.1 L/h/kg | 18 min | – | < 1% | – | – | – | –
9 | CCCC[C@@H]1NC(=O)[C@H](CCCC)N(C)C(=O)[C@H](CCCC)NC(=O)[C@H](CCCC)N(C)C(=O)[C@H](CCCC)NC(=O)[C@H](CCCC)N(C)C(=O)[C@@H](Cc2ccccc2)NC(=O)CSC[C@@H](C(=O)NC)NC1=O | 6 | < 3.5 nm/s | < 4 µM | ≥ 120 µL/min/mg | ≥ 120 µL/min/mg | 1.98 L/h/kg | – | – | 54% | 0.411 µM | 1270 nM·h | – | –
10 | CCCC[C@@H]1NC(=O)[C@H](Cc2ccccc2)NC(=O)CSC[C@H](C(=O)NC)NC(=O)[C@H](CCCC)N(C)C(=O)[C@H](CCCC)NC(=O)[C@H](CCCC)N(C)C1=O | 4.6 | 39 nm/s | 5 µM (≈ 4.01 µg/mL) | ≥ 350 µL/min/mg | ≥ 350 µL/min/mg | 0.534 L/h/kg | 228 min | 1 L/kg | 19% | 1.03 µM | 2290 nM·h | 0.819 µM | 1860 nM·h
11 | CCCC[C@@H]1NC(=O)[C@H](CCCC)N(C)C(=O)[C@H](CCCC)NC(=O)[C@H](Cc2ccccc2)N(C)C(=O)[C@H]([C@@H](C)O)NC(=O)[C@H](CCCC)N(C)C(=O)[C@@H](Cc2ccccc2)NC(=O)CSC[C@@H](C(=O)NC)NC1=O | 5.2 | < 3.5 nm/s | < 4 µM | ≥ 120 µL/min/mg | ≥ 120 µL/min/mg | 1.7 L/h/kg | – | – | 13% | 0.161 µM | 372 nM·h | – | –
12 | CCCC[C@@H]1NC(=O)[C@H](Cc2ccccc2)N(C)C(=O)[C@@H]2CCCN2C(=O)[C@H](CCCC)N(C)C(=O)[C@H](Cc2ccccc2)NC(=O)CSC[C@@H](C(=O)NC)NC(=O)[C@H](CCCC)N(C)C1=O ({CH2CO}-F[NMeNle]P[NMeF][Nle][NMeNle]C-NHMe; thioether N-7) | 4.9 | 23 nm/s | 9 µM (≈ 8.53 µg/mL) | ≥ 480 µL/min/mg | ≥ 480 µL/min/mg | 1.14 L/h/kg | 90 min | 1.1 L/kg | 84% | 1.95 µM | 1310 nM·h | – | –
13 | CCCC[C@@H]1NC(=O)[C@H](CCCC)NC(=O)[C@H](CCCC)N(C)C(=O)[C@@H]2CCCN2C(=O)[C@H](CCCC)N(C)C(=O)[C@H](Cc2ccccc2)NC(=O)CSC[C@@H](C(=O)NC)NC1=O ({CH2CO}-F[NMeNle]P[NMeNle][Nle][Nle]C-NHMe; thioether N-7) | 4.7 | 8 nm/s | 9 µM (≈ 8.09 µg/mL) | ≥ 480 µL/min/mg | ≥ 480 µL/min/mg | 6.36 L/h/kg | 42 min | 4.4 L/kg | 1% | 0.018 µM | 10 nM·h | – | –
14 | CCCC[C@@H]1NC(=O)[C@H](CCCC)N(C)C(=O)[C@@H]2CCCN2C(=O)[C@H](CCCC)N(C)C(=O)[C@H](Cc2ccccc2)NC(=O)CSC[C@@H](C(=O)NC)NC(=O)[C@H](CCCC)N(C)C1=O ({CH2CO}-F[NMeNle]P[NMeNle][Nle][NMeNle]C-NHMe; thioether N-7) | 4.8 | 64 nm/s | 9 µM (≈ 8.22 µg/mL) | ≥ 480 µL/min/mg | ≥ 480 µL/min/mg | 2.1 L/h/kg | 36 min | 1.2 L/kg | 86% | 0.868 µM | 2130 nM·h | – | –
